According to ChEMBL document CHEMBL3044653, “Synthesis and herbicidal activity of 2-(substituted phenoxyacetoxy)alkyl-5,5-dimethyl-1,3,2-dioxaphosphinan-2-one” (J Agric Food Chem, 2012):

Columns and labels:
[1] = test system: Brassica rapa subsp. chinensis; assay: Post-emergence herbicidal activity against Brassica rapa subsp. chinensis assessed as inhibition at 150 g/hectare by green house assay; assay type: functional
[2] = test system: Radish; assay: Post-emergence herbicidal activity against Raphanus sativus (radish) assessed as inhibition at 75 g/hectare by green house assay; assay type: functional
[3] = test system: Setaria viridis; assay: Post-emergence herbicidal activity against Setaria viridis (green foxtail) assessed as inhibition at 150 g/hectare treated at one-leaf stage by green house assay; assay type: functional
In short: (§1)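 Monocot weeds were sprayed postemergence in the greenhouse at the one-leaf stage with diluted formulation solutions. Primary dose was 150 g ai/ha, with follow-up doses of 75 and 37.5 g ai/ha for selected compounds. Activity is scored as percent herbicidal damage compared with an untreated control.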

[4] = test system: Amaranthus retroflexus; assay: Post-emergence herbicidal activity against Amaranthus retroflexus assessed as inhibition at 75 g/hectare treated at two-leaf stage by green house assay; assay type: functional
In short: (§2)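 Greenhouse postemergence spray of diluted formulation solutions onto broadleaf weeds at the two-leaf stage. Primary screen at 150 g ai/ha, with selected compounds retested at 75 and 37.5 g ai/ha. Abutilon was tested at 150 g ai/ha only. Read-out is percent herbicidal damage relative to an untreated control.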

[5] = test system: Ammannia baccifera; assay: Post-emergence herbicidal activity against Ammannia baccifera assessed as inhibition at 150 g/hectare by green house assay; assay type: functional
[6] = test system: Brassica napus; assay: Toxicity in Brassica napus (oilseed rape) assessed as inhibition at 150 g/hectare; assay type: functional
In short: (§3)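 For crop selectivity, conventional crop varieties were planted in 12 cm diameter plots and given a postemergence treatment at 150 g ai/ha. Injury was scored as percent inhibition, with 0–10% classed as safe to the crop.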

[7] = test system: Brassica oleracea; assay: Post-emergence herbicidal activity against Brassica oleracea assessed as inhibition at 75 g/hectare by green house assay; assay type: functional
[8] = test system: Amaranthus retroflexus; assay: Post-emergence herbicidal activity against Amaranthus retroflexus assessed as inhibition at 37.5 g/hectare treated at two-leaf stage by green house assay; assay type: functional; in short: as §2
[9] = test system: Amaranthus retroflexus; assay: Post-emergence herbicidal activity against Amaranthus retroflexus assessed as inhibition at 150 g/hectare treated at two-leaf stage by green house assay; assay type: functional; in short: as §2
[10] = test system: Brassica juncea; assay: Post-emergence herbicidal activity against Brassica juncea assessed as inhibition at 37.5 g/hectare treated at two-leaf stage by green house assay; assay type: functional; in short: as §2
[11] = test system: Triticum aestivum; assay: Toxicity in Triticum aestivum (wheat) plant assessed as inhibition at 150 g/hectare; assay type: organism-based; details: in vivo; in short: as §3
[12] = test system: Gossypium hirsutum; assay: Toxicity in Gossypium hirsutum (cotton) plant assessed as inhibition at 150 g/hectare; assay type: organism-based; details: in vivo; in short: as §3
[13] = test system: Brassica rapa subsp. oleifera; assay: Post-emergence herbicidal activity against Brassica rapa subsp. oleifera assessed as inhibition at 150 g/hectare by green house assay; assay type: functional
[14] = test system: Zea mays; assay: Toxicity in Zea mays (maize) plant assessed as inhibition at 150 g/hectare; assay type: organism-based; details: in vivo; in short: as §3
[15] = test system: Eclipta prostrata; assay: Post-emergence herbicidal activity against Eclipta prostrata assessed as inhibition at 75 g/hectare treated at two-leaf stage by green house assay; assay type: functional; in short: as §2
[16] = test system: Echinochloa crus-galli; assay: Post-emergence herbicidal activity against Echinochloa crus-galli (barnyard grass) assessed as inhibition at 75 g/hectare treated at one-leaf stage by green house assay; assay type: functional; in short: as §1
[17] = test system: Abutilon theophrasti; assay: Post-emergence herbicidal activity against Abutilon theophrasti (velvetleaf) assessed as inhibition at 150 g/hectare treated at two-leaf stage by green house assay; assay type: functional; in short: as §2
[18] = test system: Brassica rapa subsp. chinensis; assay: Post-emergence herbicidal activity against Brassica rapa subsp. chinensis assessed as inhibition at 75 g/hectare by green house assay; assay type: functional
[19] = test system: Pontederia vaginalis; assay: Post-emergence herbicidal activity against Monochoria vaginalis assessed as inhibition at 75 g/hectare by green house assay; assay type: functional
[20] = test system: Glycine max; assay: Toxicity in Glycine max (soybean) plant assessed as inhibition at 150 g/hectare; assay type: organism-based; details: in vivo; in short: as §3
[21] = test system: Digitaria sanguinalis; assay: Post-emergence herbicidal activity against Digitaria sanguinalis (hairy crabgrass) assessed as inhibition at 37.5 g/hectare treated at one-leaf stage by green house assay; assay type: functional; in short: as §1
[22] = test system: Setaria viridis; assay: Post-emergence herbicidal activity against Setaria viridis (green foxtail) assessed as inhibition at 37.5 g/hectare treated at one-leaf stage by green house assay; assay type: functional; in short: as §1
[23] = test system: Brassica oleracea; assay: Post-emergence herbicidal activity against Brassica oleracea assessed as inhibition at 150 g/hectare by green house assay; assay type: functional
[24] = test system: Digitaria sanguinalis; assay: Post-emergence herbicidal activity against Digitaria sanguinalis (hairy crabgrass) assessed as inhibition at 75 g/hectare treated at one-leaf stage by green house assay; assay type: functional; in short: as §1
[25] = test system: Amaranthus retroflexus; assay: Post-emergence herbicidal activity against Amaranthus retroflexus assessed as inhibition at 75 g/hectare by green house assay; assay type: functional
[26] = test system: Ammannia baccifera; assay: Post-emergence herbicidal activity against Ammannia baccifera assessed as inhibition at 75 g/hectare by green house assay; assay type: functional
[27] = test system: Digitaria sanguinalis; assay: Post-emergence herbicidal activity against Digitaria sanguinalis (hairy crabgrass) assessed as inhibition at 150 g/hectare treated at one-leaf stage by green house assay; assay type: functional; in short: as §1
[28] = test system: Amaranthus retroflexus; assay: Post-emergence herbicidal activity against Amaranthus retroflexus assessed as inhibition at 150 g/hectare by green house assay; assay type: functional
[29] = test system: Setaria viridis; assay: Post-emergence herbicidal activity against Setaria viridis (green foxtail) assessed as inhibition at 75 g/hectare treated at one-leaf stage by green house assay; assay type: functional; in short: as §1
[30] = test system: Radish; assay: Post-emergence herbicidal activity against Raphanus sativus (radish) assessed as inhibition at 150 g/hectare by green house assay; assay type: functional
[31] = test system: Brassica juncea; assay: Post-emergence herbicidal activity against Brassica juncea assessed as inhibition at 150 g/hectare treated at two-leaf stage by green house assay; assay type: functional; in short: as §2
[32] = test system: Echinochloa crus-galli; assay: Post-emergence herbicidal activity against Echinochloa crus-galli (barnyard grass) assessed as inhibition at 150 g/hectare treated at one-leaf stage by green house assay; assay type: functional; in short: as §1
[33] = test system: Pontederia vaginalis; assay: Post-emergence herbicidal activity against Monochoria vaginalis assessed as inhibition at 150 g/hectare by green house assay; assay type: functional
[34] = test system: Oryza sativa; assay: Toxicity in Oryza sativa (rice) plant assessed as inhibition at 150 g/hectare; assay type: organism-based; details: in vivo; in short: as §3
[35] = test system: Brassica juncea; assay: Post-emergence herbicidal activity against Brassica juncea assessed as inhibition at 150 g/hectare by green house assay; assay type: functional
[36] = test system: Chenopodium album; assay: Post-emergence herbicidal activity against Chenopodium album assessed as inhibition at 150 g/hectare by green house assay; assay type: functional
[37] = test system: Brassica rapa subsp. oleifera; assay: Post-emergence herbicidal activity against Brassica rapa subsp. oleifera assessed as inhibition at 75 g/hectare by green house assay; assay type: functional
[38] = test system: Eclipta prostrata; assay: Post-emergence herbicidal activity against Eclipta prostrata assessed as inhibition at 150 g/hectare treated at two-leaf stage by green house assay; assay type: functional; in short: as §2
[39] = test system: Brassica juncea; assay: Post-emergence herbicidal activity against Brassica juncea assessed as inhibition at 75 g/hectare treated at two-leaf stage by green house assay; assay type: functional; in short: as §2
[40] = test system: Eclipta prostrata; assay: Post-emergence herbicidal activity against Eclipta prostrata assessed as inhibition at 37.5 g/hectare treated at two-leaf stage by green house assay; assay type: functional; in short: as §2
[41] = test system: Ipomoea nil; assay: Post-emergence herbicidal activity against Ipomoea nil (Japanese morning glory) assessed as inhibition at 75 g/hectare by green house assay; assay type: functional
[42] = test system: Ipomoea nil; assay: Post-emergence herbicidal activity against Ipomoea nil (Japanese morning glory) assessed as inhibition at 150 g/hectare by green house assay; assay type: functional
[43] = test system: Brassica juncea; assay: Post-emergence herbicidal activity against Brassica juncea assessed as inhibition at 75 g/hectare by green house assay; assay type: functional
[44] = test system: Echinochloa crus-galli; assay: Post-emergence herbicidal activity against Echinochloa crus-galli (barnyard grass) assessed as inhibition at 37.5 g/hectare treated at one-leaf stage by green house assay; assay type: functional; in short: as §1
[45] = test system: Chenopodium album; assay: Post-emergence herbicidal activity against Chenopodium album assessed as inhibition at 75 g/hectare by green house assay; assay type: functional

SMILES: CC1(C)COP(=O)(C(OC(=O)COc2ccc(Cl)cc2Cl)c2ccco2)OC1 (stereo not given)
- inhibition at 150 g/ha [1]: 80%
- inhibition at 75 g/ha [2]: 80%
- inhibition at 150 g/ha [3]: 30%
- inhibition at 75 g/ha [4]: 70%
- inhibition at 150 g/ha [5]: 100%
- inhibition at 150 g/ha [6]: 40%
- inhibition at 75 g/ha [7]: 80%
- inhibition at 37.5 g/ha [8]: 50%
- inhibition at 150 g/ha [9]: 80%
- inhibition at 37.5 g/ha [10]: 85%
- inhibition (INH) [11]: 10%
- inhibition (INH) [12]: 30%
- inhibition at 150 g/ha [13]: 95%
- inhibition (INH) [14]: 0%
- inhibition at 75 g/ha [15]: 62%
- inhibition at 75 g/ha [16]: 0%
- inhibition at 150 g/ha [17]: 90%
- inhibition at 75 g/ha [18]: 70%
- inhibition at 75 g/ha [19]: 100%
- inhibition (INH) [20]: 30%
- inhibition at 37.5 g/ha [21]: 0%
- inhibition at 37.5 g/ha [22]: 0%
- inhibition at 150 g/ha [23]: 85%
- inhibition at 75 g/ha [24]: 0%
- inhibition at 75 g/ha [25]: 70%
- inhibition at 75 g/ha [26]: 100%
- inhibition at 150 g/ha [27]: 40%
- inhibition at 150 g/ha [28]: 80%
- inhibition at 75 g/ha [29]: 0%
- inhibition at 150 g/ha [30]: 85%
- inhibition at 150 g/ha [31]: 95%
- inhibition at 150 g/ha [32]: 30%
- inhibition at 150 g/ha [33]: 100%
- inhibition (INH) [34]: 40%
- inhibition at 150 g/ha [35]: 95%
- inhibition at 150 g/ha [36]: 80%
- inhibition at 75 g/ha [37]: 80%
- inhibition at 150 g/ha [38]: 80%
- inhibition at 75 g/ha [39]: 90%
- inhibition at 37.5 g/ha [40]: 60%
- inhibition at 75 g/ha [41]: 100%
- inhibition at 150 g/ha [42]: 100%
- inhibition at 75 g/ha [43]: 90%
- inhibition at 37.5 g/ha [44]: 0%
- inhibition at 75 g/ha [45]: 70%

SMILES: CC1(C)COP(=O)(C(OC(=O)COc2ccc(Cl)cc2Cl)c2ccccc2)OC1 (stereo not given)
- inhibition at 150 g/ha [3]: 0%
- inhibition at 75 g/ha [4]: 80%
- inhibition at 150 g/ha [6]: 40%
- inhibition at 37.5 g/ha [8]: 50%
- inhibition at 150 g/ha [9]: 90%
- inhibition at 37.5 g/ha [10]: 90%
- inhibition (INH) [11]: 10%
- inhibition (INH) [12]: 40%
- inhibition (INH) [14]: 0%
- inhibition at 75 g/ha [15]: 55%
- inhibition at 75 g/ha [16]: 0%
- inhibition at 150 g/ha [17]: 98%
- inhibition (INH) [20]: 30%
- inhibition at 37.5 g/ha [21]: 0%
- inhibition at 37.5 g/ha [22]: 0%
- inhibition at 75 g/ha [24]: 0%
- inhibition at 150 g/ha [27]: 0%
- inhibition at 75 g/ha [29]: 0%
- inhibition at 150 g/ha [31]: 100%
- inhibition at 150 g/ha [32]: 0%
- inhibition (INH) [34]: 10%
- inhibition at 150 g/ha [38]: 80%
- inhibition at 75 g/ha [39]: 95%
- inhibition at 37.5 g/ha [40]: 50%
- inhibition at 37.5 g/ha [44]: 0%

SMILES: O=C(O)CNCP(=O)(O)O [GLYPHOSATE]
- inhibition at 150 g/ha [1]: 80%
- inhibition at 75 g/ha [2]: 60%
- inhibition at 150 g/ha [5]: 100%
- inhibition at 75 g/ha [7]: 70%
- inhibition at 150 g/ha [13]: 100%
- inhibition at 75 g/ha [18]: 70%
- inhibition at 75 g/ha [19]: 100%
- inhibition at 150 g/ha [23]: 80%
- inhibition at 75 g/ha [25]: 90%
- inhibition at 75 g/ha [26]: 100%
- inhibition at 150 g/ha [28]: 90%
- inhibition at 150 g/ha [30]: 65%
- inhibition at 150 g/ha [33]: 100%
- inhibition at 150 g/ha [35]: 80%
- inhibition at 150 g/ha [36]: 90%
- inhibition at 75 g/ha [37]: 100%
- inhibition at 75 g/ha [41]: 60%
- inhibition at 150 g/ha [42]: 60%
- inhibition at 75 g/ha [43]: 30%
- inhibition at 75 g/ha [45]: 70%
